# According to ChEMBL document CHEMBL1136968, “Structurally simple inhibitors of lanosterol 14alpha-demethylase are efficacious in a rodent model of acute Chagas disease” (J Med Chem, 2009):
# Activity calls are given as the source filed them. The calls are words filed in the database; no cut-off is given here.
# What was measured:
# [1] = Plasma concentration in mouse at 30 mg/kg, po after 1 hr; type: ADME, organism-based; design: dose 30 mg/kg, route oral
# Trypanosoma cruzi [2] = test: Antitrypanosomal activity against Trypanosoma cruzi Tulahuen amastigotes in mouse 3T3 cells by beta-galactosidase reporter gene assay; type: functional, organism-based; conditions: NIH3T3
# Outline: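 Tulahuen strain (TCII lineage) grown as intracellular amastigotes in murine 3T3 fibroblasts in 96-well plates. EC50 determined from triplicate screens. Standard errors within assays stayed below 15%.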
# [3] = Toxicity against mouse 3T3 cells by resazurin assay; type: cell-based; conditions: NIH3T3 cells
# Outline: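 Murine 3T3 fibroblasts screened separately from the parasites. Host-cell growth was quantified by resazurin read-out and EC50 determined.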
# Trypanosoma cruzi [4] = test: Antitrypanosomal activity against Trypanosoma cruzi infected mouse model of acute Chagas disease assessed as parasitemia burden in blood at 50 mg/kg, po administered twice daily for 14 days relative to untreated control; type: functional
# [5] = Half life in mouse at 30 mg/kg, po; type: ADME, organism-based; design: dose 30 mg/kg, route oral; conditions: in vivo
# Mus musculus [6] = test: Toxicity in Trypanosoma cruzi Tulahuen infected BALB/c mouse model of acute Chagas disease assessed as incidence of side effects at 50 mg/kg, po administered twice daily 7 days after parasite infection for 21 days; type: organism-based; design: dose 50 mg/kg, route oral; conditions: in vivo
# Outline: (§1)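 BALB/c females, 7–8 weeks, infected subcutaneously with 1 × 10^4 Tulahuen trypomastigotes; all were parasitemic by day 7. Groups of 6 were dosed by oral gavage twice daily on days 7–27 in 20% (w/v) hydroxypropyl beta-cyclodextrin, 100 µL per dose; vehicle group as control. Parasitemia was counted in 5 µL tail blood over 50 high-power fields through day 97. At day 100, 200 µL whole blood was tested by PCR.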
# [7] = Tmax in Trypanosoma cruzi infected BALB/c mouse model of acute Chagas disease at 50 mg/kg, po administered as single dose; type: ADME, organism-based; design: dose 50 mg/kg, route oral; conditions: in vivo
# Outline: (§2)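 BALB/c females, 7–8 weeks, ~20 g, groups of three; single oral gavage at 50 mg/kg, given as a 10 mg/ml suspension in 20% (w/v) hydroxypropyl beta-cyclodextrin, 100 µL. Tail blood (40 µL) taken at timed intervals into heparinized capillaries. Plasma was separated, frozen and analysed later. Sampling ran to 5 hr. Values are averages from 3 mice.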
# Mus musculus [8] = test: Toxicity in Trypanosoma cruzi Tulahuen infected BALB/c mouse model of acute Chagas disease assessed as mouse survival at 50 mg/kg, po administered twice daily 7 days after parasite infection for 21 days measured 100 days postinfection; type: organism-based; design: dose 50 mg/kg, route oral; conditions: in vivo, 2400 h
# Outline: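 Subcutaneous infection of female BALB/c mice (7–8 wk) with 1 × 10^4 Tulahuen trypomastigotes. Groups of 6 given oral gavage twice daily, days 7–27, in 20% (w/v) hydroxypropyl beta-cyclodextrin. Parasitemia followed by counting 50 high-power fields of 5 µL tail blood through day 97. Pre-morbid mice euthanized; survival and side effects recorded to termination at day 100.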
# [9] = AUC (0 to 5 hrs) in Trypanosoma cruzi infected BALB/c mouse model of acute Chagas disease at 50 mg/kg, po administered as single dose; type: ADME, organism-based; design: dose 50 mg/kg, route oral; conditions: in vivo; outline: as §2
# [10] = biological target: Sterol 14-alpha demethylase (Trypanosoma cruzi (strain CL Brener), UniProt Q7Z1V1); test: Binding affinity to Trypanosoma cruzi lanosterol 14-alpha-demethylase expressed in Escherichia coli assessed as equilibrium dissociation constant for enzyme-inhibitor complex by difference spectroscopy
# [11] = Cmax in Trypanosoma cruzi infected BALB/c mouse model of acute Chagas disease at 50 mg/kg, po administered as single dose; type: ADME, organism-based; design: dose 50 mg/kg, route oral; conditions: in vivo; outline: as §2
# [12] = biological target: Sterol 14-alpha demethylase (Trypanosoma cruzi (strain CL Brener)) (UniProt Q7Z1V1); test: Binding affinity to Trypanosoma cruzi lanosterol 14-alpha-demethylase expressed in Escherichia coli assessed as enzyme spectral change by difference spectroscopy
# Trypanosoma cruzi [13] = test: (§3) Antitrypanosomal activity against Trypanosoma cruzi Tulahuen infected BALB/c mouse model of acute Chagas disease assessed as parasitemia burden in blood at 50 mg/kg, po administered twice daily 7 days after parasite infection for 21 days measured 100 days postinfection by PCR assay relative to untreated control; type: functional, organism-based; design: dose 50 mg/kg; outline: as §1
# Trypanosoma cruzi [14] = test: as §3, with “20” for “50”; type: functional, organism-based; design: dose 20 mg/kg
# Outline: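 Female BALB/c mice (7–8 wk) infected s.c. with 1 × 10^4 Tulahuen trypomastigotes; blood parasites seen by day 7. Groups of 6 dosed by oral gavage twice daily, days 7–27, in 20% (w/v) hydroxypropyl beta-cyclodextrin vehicle. Vehicle group as control. Mice sacrificed at day 100; 200 µL whole blood tested by PCR for T. cruzi; scored as positive mice per group.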
# [15] = Terminal half life in rat; type: ADME, organism-based; conditions: in vivo, read-out: beta t1/2 (converted)
# [16] = Terminal half life in mouse; type: ADME, organism-based; conditions: in vivo, read-out: beta t1/2 (converted)
# Sterol 14-alpha demethylase, sequence (Q7Z1V1 whole entry): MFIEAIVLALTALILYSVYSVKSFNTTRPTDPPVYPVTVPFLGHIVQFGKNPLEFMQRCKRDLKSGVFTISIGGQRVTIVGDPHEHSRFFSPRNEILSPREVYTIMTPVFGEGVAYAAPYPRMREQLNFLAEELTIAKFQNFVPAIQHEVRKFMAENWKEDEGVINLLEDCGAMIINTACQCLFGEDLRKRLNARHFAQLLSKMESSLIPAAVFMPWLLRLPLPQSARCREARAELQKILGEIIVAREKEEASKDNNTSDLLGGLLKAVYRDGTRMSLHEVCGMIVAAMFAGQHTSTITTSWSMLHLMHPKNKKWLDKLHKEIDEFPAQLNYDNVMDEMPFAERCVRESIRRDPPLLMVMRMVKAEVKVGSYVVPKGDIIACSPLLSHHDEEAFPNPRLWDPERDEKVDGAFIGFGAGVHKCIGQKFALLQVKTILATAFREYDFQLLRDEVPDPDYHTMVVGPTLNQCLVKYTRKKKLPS
# Sterol 14-alpha demethylase (Trypanosoma cruzi (strain CL Brener)), sequence (Q7Z1V1 whole entry, looked up): as the sequence (Q7Z1V1 whole entry) above
structure (smiles),measurement,setting,value
c1ccc(-c2ccc(Cn3cncc3CNc3ccc(-c4nc5ccccc5s4)c(-c4ccccc4)c3)cc2)cc1,concentration at 1 h,[1],16 µM
same,EC50,Trypanosoma cruzi [2],7 nM
same,EC50,[3],> 1000 nM
same,Activity,Trypanosoma cruzi [4],1%
same,half-life,[5],4 h
Nc1cc(-c2ccccc2)ccc1Cn1cncc1CNc1ccc(Cl)c(-c2ccccc2)c1,Activity,Mus musculus [6],Non-toxic
same,Tmax,[7],0.8 h
same,EC50,Trypanosoma cruzi [2],1.2 nM
same,Activity,Mus musculus [8],Non-toxic
same,AUC(0-t) at 4 h,[9],6.3 µg·h/mL
same,EC50,[3],> 1000 nM
same,Kd,[10],< 2200 nM
same,Cmax,[11],2.4 µg/mL
same,Activity,[12],Active
same,Activity,Trypanosoma cruzi [13],inactive
Nc1cc(-c2ccccc2)ccc1Cn1cncc1CNc1ccc(-c2nc3ccccc3s2)c(-c2ccccc2)c1,Activity,Mus musculus [6],Non-toxic
same,Activity,Trypanosoma cruzi [14],Active
same,Tmax,[7],1.7 h
same,EC50,Trypanosoma cruzi [2],0.4 nM
same,Activity,Mus musculus [8],Non-toxic
same,AUC(0-t) at 4 h,[9],28.7 µg·h/mL
same,EC50,[3],> 1000 nM
same,Kd,[10],< 2200 nM
same,Cmax,[11],7.2 µg/mL
same,Activity,[12],Active
CC[C@@H]([C@H](C)O)n1ncn(-c2ccc(N3CCN(c4ccc(OC[C@@H]5CO[C@@](Cn6cncn6)(c6ccc(F)cc6F)C5)cc4)CC3)cc2)c1=O [POSACONAZOLE],Activity,Trypanosoma cruzi [14],Active
same,half-life,[15],7 h
same,half-life,[16],7 h
